Compound activity as filed in PubChem BioAssay.
TAAR1 antag – human TAAR1 antagonism; Q96RJ0; CHO RD-HGA16 TAAR1, Fluo-8 calcium fluorescence, antagonist; inhibition, % at 3 µM; 360,000 compounds, 1.5% hits; AID 624466;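 active means inhibition above a per-plate cutoff, the mean inhibition of test compounds on that plate plus 3 SD, cut at about 49% in these data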;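 further: 0% = DMSO plus EC80 beta-PEA response and 100% = DMSO alone without agonist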
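Material: RD-HGA16 CHO cells with stable hTAAR1 and Gα16; Dosing: single nominal final test compound concentration of 3 µM; Schedule: seeding 17-24 h prior, 75-min 37 °C, 30-min RT dye loading; Detection: kinetic Fluo-8 calcium fluorescence measurement; Measure: % inhibition from peak post-agonist over basal fluorescence ratio; Benchmarks: vehicle and agonist controls.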
CHO parental Ca – signal in parental CHO cells, OX1R antagonist counter-screen; AID 463079; 330,000 compounds, 0.63% hits; parental CHO-K1, ATP-induced calcium, Fluo-8 fluorescence; inhibition, % at 5.6 µM;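 active means inhibition above that plate's mean sample inhibition plus 3 SD, cut at about 26% in these data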;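 further: 0% = ATP-challenged DMSO wells and 100% = DMSO wells without ATP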
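Assay system: parental CHO cells; Read-out basis: percent inhibition of ATP-evoked calcium rise, normalized to controls; Benchmarks: ATP and no-ATP DMSO wells; Compound dosing: single nominal dose of 5.6 µM per compound; Signal: Fluo-8 calcium dye fluorescence; Also added: ATP as calcium-mobilizing challenge; Repeats: singlicate.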
OX1R antag-1 – antagonists of human orexin 1 receptor; O43613; CHO/OX1R cells, Fluo-8 calcium fluorescence, orexin A; inhibition, % at 5 µM; 330,000 compounds, 0.43% hits;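 active means inhibition above its plate's threshold, mean inhibition of all tested compounds on the plate plus 3 SD, cut at about 37% in these data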;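 further: 0% = orexin A challenge wells and 100% = SB-334867-A antagonist wells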
Target sequence (O43613 whole entry, looked up): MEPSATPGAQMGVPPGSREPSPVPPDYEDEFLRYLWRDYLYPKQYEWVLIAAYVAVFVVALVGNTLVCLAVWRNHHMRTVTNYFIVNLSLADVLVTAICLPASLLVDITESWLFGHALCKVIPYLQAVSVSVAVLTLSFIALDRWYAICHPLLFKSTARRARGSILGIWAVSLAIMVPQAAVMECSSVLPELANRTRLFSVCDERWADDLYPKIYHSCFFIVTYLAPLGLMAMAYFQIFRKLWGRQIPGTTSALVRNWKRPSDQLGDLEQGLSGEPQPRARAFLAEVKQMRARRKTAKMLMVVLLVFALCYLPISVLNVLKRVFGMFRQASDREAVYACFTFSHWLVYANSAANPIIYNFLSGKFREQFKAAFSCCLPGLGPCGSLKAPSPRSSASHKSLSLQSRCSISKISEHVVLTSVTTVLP
OX1R antag-2 – antagonists of human orexin 1 receptor (OX1R) | OX1R-expressing cells, FRET antagonist read-out | inhibition, % at 6.6 µM | 330,000 compounds, 1.8% hits; in the data active means inhibition mostly above about 38%, no sharp cut-off; inactive means mostly below about 40%;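 further: 0% = agonist challenge alone and 100% = reference antagonist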
GPR7 antag – blocks human GPR7 receptor signaling; GPR7-expressing cells, fluorescence antagonist assay; P48145; inhibition, % at 4.4 µM; 290,000 compounds, 1.1% hits; in the data active means inhibition above about 16%, passing the limit was not always enough;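 further: cells stimulated with the agonist NPW; 0% = agonist with vehicle and 100% = vehicle without agonist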
Target sequence (P48145 whole entry, looked up): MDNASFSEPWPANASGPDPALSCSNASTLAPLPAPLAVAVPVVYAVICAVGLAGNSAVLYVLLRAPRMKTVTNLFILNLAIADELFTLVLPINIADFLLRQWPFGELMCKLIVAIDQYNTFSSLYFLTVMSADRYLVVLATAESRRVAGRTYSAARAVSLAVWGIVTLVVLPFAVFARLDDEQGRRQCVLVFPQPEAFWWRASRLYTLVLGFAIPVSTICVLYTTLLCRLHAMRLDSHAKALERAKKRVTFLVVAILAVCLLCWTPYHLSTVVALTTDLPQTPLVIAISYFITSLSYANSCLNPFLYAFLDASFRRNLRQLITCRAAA
TAAR1 agonist – agonists of human TAAR1 | 360,000 compounds, 0.99% hits | Q96RJ0 | CHO RD-HGA16 TAAR1, Fluo-8 calcium fluorescence; vehicle wells 0%, saturating PEA agonist 100% | activation, % at 3 µM;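 active means activation above the mean activation of all test compounds in the run plus 3 SD, cut at about 38% in these data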
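System: CHO-derived RD-HGA16 cells with stable Gα16 and human TAAR1 / Times: 17-24 h plating, Fluo-8 75 min 37 °C, 30 min RT / Technique: calcium-sensitive Fluo-8 signal, excitation 470-495, emission 515-575 nm / Measure: % activation relative to PEA EC100 response / Benchmarks: DMSO and PEA EC100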
* hit, by the source's call; · = not tested or not shown; ! = a repeat was not active. A selection: hits, their analogues and other compounds. The true share with any hit is near 4.5%.

SMILES | TAAR1 antag | CHO parental Ca | OX1R antag-1 | OX1R antag-2 | GPR7 antag | TAAR1 agonist
CN1CCN(S(=O)(=O)c2ccc(Br)c3nsnc23)CC1 | 3.0 | -10.2 | -5.8 | 64.9* | -5.0 | 14.4
CCOc1cc(/C=N\NC(=O)c2ccc(C)nc2)cc([N+](=O)[O-])c1O | 1.4 | -1.4 | 5.8 | 27.7 | -3.3 | 11.2
CC(C)NC(=O)C1(C)CCCCN1Cc1ccc(OCc2ccccc2)cc1 (stereo unspecified) | -25.9 | · | · | · | · | 3.9
O=C(Nc1cccc2c1CCCC2)c1cccc(F)c1 | -29.2 | -15.6 | -21.9 | 10.8 | -20.3 | 8.6
COc1ccc(/C(O)=C2/C(=O)C(=O)N(CCN3CCOCC3)C2c2ccccn2)cc1 (stereo unspecified) | 2.5 | -2.8 | -6.0 | 68.3* | -1.8 | -0.4
O=C(CN(Cc1ccc(Cl)cc1)S(=O)(=O)c1ccccc1)NCC1CCCO1 (stereo unspecified) | -26.3 | -16.4 | -18.3 | 11.8 | -9.2 | 1.8
Cc1ccc(S(=O)(=O)N2CCOCC2)c2nsnc12 | 10.8 | -10.6 | -1.2 | 41.4* | 0.7 | 11.1
CCOC(=O)C1(C(=O)OCC)N=C(c2ccccc2)C=C1c1ccccc1 | -3.7 | · | · | · | · | -0.8
CN(C)/C=N/c1ncc(C(=O)c2ccc3ccccc3c2)s1 | 6.0 | -16.2 | -22.9 | 42.0* | 4.1 | 8.2
COc1cccc(CNC(=O)CN(c2cc(C)cc(C)c2)S(=O)(=O)c2c(C)noc2C)c1 | -1.4 | -25.1 | -18.5 | 46.2* | -19.1 | 1.6
CC(C)c1onc(C(=O)N2CCCCCC2)c1[N+](=O)[O-] | -22.6 | 3.7 | 0.4 | 12.5 | -5.7 | 0.2
Cc1cc(/C=C2/SC(=S)N(c3cccc(Cl)c3)C2=O)c(C)n1-c1cccnc1 | 23.8 | 45.6* | 53.0* | 71.4* | -2.8 | 17.5
Cc1ccc(OCCSc2nc3ccccc3n2CC(=O)O)cc1C | 2.2 | -11.8 | -4.2 | 43.1* | -6.3 | 0.0
Cc1cc(C(F)F)n2nc(C(=O)Nc3sc4c(c3C(N)=O)CCC4)nc2n1 | -4.3 | -3.8 | -1.6 | 57.4* | -12.7 | 2.3
O=C(Nc1ccccc1)c1ccc(F)c(S(=O)(=O)N2CCOCC2)c1 | 4.6 | -3.9 | -22.4 | 10.0 | 6.9 | 11.5
COc1cccc(Oc2cc(Cl)nc(N)n2)c1 | 4.1 | -8.5 | -14.1 | 15.8 | -21.5 | 3.3
CCc1cccc(C)c1NC(=O)Cn1c(NCCO)nc2ccccc21 | 9.2 | -1.1 | 17.3 | 5.1 | 8.7 | 0.1
CCn1c(SCc2nc(-c3ccccc3)no2)nc2ccccc21 | -13.5 | -9.9 | 1.1 | 53.9* | -11.7 | 3.9
CCn1cc([N+](=O)[O-])c(C(=O)N2N=C(c3ccc(Cl)c(Cl)c3)CC2c2ccccc2O)n1 (stereo unspecified) | 23.1 | 44.3* | 73.5* | 17.7 | -3.0 | 10.2
CN(CC(=O)Nc1ccc(F)cc1)C(=O)c1cn(-c2ccccc2)nc1-c1cccs1 | 51.0* | -15.8 | -11.2 | 7.7 | · | 16.5
CCC(C)Sc1cccc(-c2nc3cc(C)ccn3c2NCc2ccccc2)c1 (stereo unspecified) | 77.5*! | 16.9 | 19.8 | 34.0 | · | 6.0
O=S(=O)(Nc1cccc2ncccc12)c1cccs1 | · | 40.1* | 26.8 | 32.4 | 5.2 | ·
CN(CC(=O)Nc1cccc(S(=O)(=O)N(C)C)c1)Cc1ccccc1 | -6.3 | -17.4 | -17.4 | 11.9 | 2.0 | 2.7
COc1ccc(-c2sc3cc(OC)c(OC)cc3c2-c2ccc(O)cc2)cc1 | -3.9 | -3.6 | 40.3 | 38.3* | · | -1.1
CC1(C)OC(=O)C(=NNc2ccccc2)C(=O)O1 | -22.3 | 3.8 | 4.0 | 51.8 | -1.9 | 1.8
SMILES | TAAR1 antag | CHO parental Ca | OX1R antag-1 | OX1R antag-2 | GPR7 antag | TAAR1 agonist
C[C@H](CO)N1C[C@H](C)[C@H](CN(C)Cc2cccc(O)c2)OCc2ccccc2-c2c(n(C)c3ccccc23)C1=O | -13.8 | · | · | · | · | 1.2
COc1ccccc1NC(=O)c1cc2cc(Br)ccc2cc1O | 24.0 | 45.3* | 9.7 | 18.6 | 6.3 | 7.4
Cc1ccc(N=C2NC(=O)/C(=C/c3cccn3C)S2)cc1 | -24.9 | -16.3 | 20.6 | 16.6 | -5.4 | 3.2
COc1cccc2cc(C(C)N(CCCN3CCOCC3)C(=S)Nc3cccc(C)c3C)oc12 (stereo unspecified) | -47.9 | -12.0 | -15.8 | 11.4 | 8.4 | 39.2*
COc1ccc2nc(/N=C\N(C)C)sc2c1 | 7.0 | -5.3 | -10.7 | 23.9 | -6.8 | 6.1
O=C(CN1CCc2ccccc2C1)Nc1ccc(F)cc1F | -30.8 | -14.7 | -8.1 | 4.7 | 3.9 | -2.5
COc1ccc(-n2c(C)cc(C(=O)COC(=O)c3ccc(O)cc3O)c2C)cc1 | 26.3 | 33.5* | 44.9* | 18.1 | · | -0.6
CCn1c(CSc2ncccn2)nnc1SCC(=O)N1CCc2ccccc21 | 4.8 | -21.5 | -25.1 | -1.4 | -5.2 | 1.4
CCc1ccccc1NC(=O)CN(C)C(=O)CSc1nnc(Nc2cccc(C)c2C)s1 | 14.5 | -5.6 | -19.6 | 12.6 | -4.9 | 7.1
CN(CC(=O)Nc1cccc(S(=O)(=O)N2CCOCC2)c1)CC(=O)Nc1ccc(Cl)c(C(F)(F)F)c1 | 31.4 | 49.5* | 38.3 | 24.6 | · | 28.7
COc1cc(/C=C2\SC(=S)N(CCC(=O)Nc3ccccc3)C2=O)cc(OC)c1OC | 31.9 | -20.5 | -9.2 | 19.6 | -0.1 | 6.1
COc1cc(-c2coc3c(C(=O)NCc4ccc(N(C)C)cc4)cccc23)ccc1O | 20.4 | · | · | · | · | 0.4
N#CC1=C(N)SC(N)=C(C#N)C1Cc1ccccc1 | 37.7 | 5.3 | 36.3 | 38.7* | -1.5 | 42.6*
O=C(COC(=O)c1cccc(NC(=O)c2ccco2)c1)c1ccc(Br)cc1 | 61.7* | 21.6 | 11.9 | 33.4 | -1.2 | 13.1
CCc1ccc(-c2nc(CSCC(=O)N3CCN(c4ncccn4)CC3)c(C)o2)cc1 | 45.2 | 14.5 | -14.0 | 41.6* | -17.1 | 1.6
CCOc1ccc(-c2c(C(=O)N/N=C/c3cccnc3)nnn2-c2nonc2N)cc1 | -8.2 | 10.8 | -9.3 | 9.7 | 6.7 | 8.1
CCc1ccc(C(C(=O)NC2CCCC2)N(C(=O)/C=C/C(=O)Nc2cc(C)on2)c2ccccc2C)cc1 (stereo unspecified) | 11.6 | -12.1 | -27.6 | 11.8 | -5.5 | 0.1
O=C(Cn1cnc2ccccc21)N/N=C/C(Br)=C/c1ccccc1 | 49.1* | 8.2 | 11.5 | 7.1 | -0.3 | 14.8
O=C(C1=C(O)C(=O)N(CCN2CCOCC2)C1c1ccccn1)c1cccs1 (stereo unspecified) | -5.3 | 3.0 | -4.8 | 58.9* | -5.8 | 8.2
CCN(CC)c1ccc2c(c1)CCCN2 | · | -3.9 | -21.9 | 85.1* | -5.1 | ·
Cc1cccc(CCN(C(=O)c2snc(C(N)=O)c2N)C(C(=O)NCC2CCCO2)c2ccc(F)cc2)c1 (stereo unspecified) | 59.0* | · | · | · | -6.6 | 30.2
